Assay results reported in ChEMBL document CHEMBL1629542, “Epigallocatechin gallate inactivates clinical isolates of herpes simplex virus” (Antimicrob Agents Chemother, 2008).
Active and inactive are the calls of the source.

Legend:
Human alphaherpesvirus 1 [1] = test: Antiviral activity against Human herpesvirus 1 isolate P56 infected in African green monkey vero cells assessed as log reduction in viral titer at 50 uM; type: functional
Procedure, shortened: (§1)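 Laboratory HSV-1 F1 or patient-swab HSV-1 isolates were prepared as clarified Vero supernatants. They were incubated 1 h with a range of EGCG concentrations in RPMI 1640/1% FCS at pH 7.4. Titres were determined on Vero cells by 5-day CPE endpoint (Reed-Muench). IC99 was read graphically as 99% titre drop from untreated; mean ± SD, three experiments.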

Human alphaherpesvirus 2 [2] = test: Antiviral activity against Human herpesvirus 2 isolate P22 infected in African green monkey CV1 cells assessed as log reduction in viral titer at 12.5 uM; type: functional, CV-1
Procedure, shortened: (§2)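 HSV-2 (clinical swab isolates or strain 333) was grown in CV-1 cells and used as clarified supernatant. Virus was exposed to graded EGCG for 1 h in RPMI 1640 with 1% FCS, pH 7.4. Tenfold dilutions were titrated on CV-1 cells, three wells each, 5 days at 37°C, scoring CPE. TCID50 was calculated by Reed-Muench. IC99 was read graphically as 99% titer drop from the zero-concentration titer. Mean of three experiments.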

Human alphaherpesvirus 1 [3] = test: Antiviral activity against Human herpesvirus 1 isolate P38 infected in African green monkey vero cells assessed as log reduction in viral titer at 100 uM after 30 mins; type: functional
Procedure, shortened: (§3)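 In the time course, HSV-1 clinical isolates (clarified Vero supernatants) were exposed to 100 μM EGCG for varying times up to 60 min. Residual infectivity was then titrated on Vero cells by 5-day CPE endpoint with Reed-Muench calculation. Mean ± SD of three separate experiments.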

Human alphaherpesvirus 1 [4] = test: Antiviral activity against Human herpesvirus 1 isolate P32 infected in African green monkey vero cells assessed as log reduction in viral titer at 100 uM within 10 mins; type: functional; procedure, shortened: as §3
Human alphaherpesvirus 2 [5] = test: Antiviral activity against Human herpesvirus 2 isolate P22 infected in African green monkey CV1 cells assessed as log reduction in viral titer at 100 uM within 20 mins; type: functional, CV-1
Procedure, shortened: (§4)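 Time course: clarified CV-1 supernatant of HSV-2 (clinical isolates or strain 333) was exposed to 100 μM EGCG for increasing times. It was then titrated by tenfold dilution on CV-1 cells, three wells per dilution, for 5 days at 37°C with CPE read-out. Reed-Muench TCID50 was compared with the untreated titer. Mean of three separate experiments.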

Human alphaherpesvirus 1 [6] = test: Antiviral activity against Human herpesvirus 1 isolate P56 infected in African green monkey vero cells assessed as log reduction in viral titer at 100 uM after 30 mins; type: functional; procedure, shortened: as §3
Human alphaherpesvirus 1 [7] = test: Antiviral activity against Human herpesvirus 1 isolate P56 infected in African green monkey vero cells assessed as reduction in viral titer; type: functional, organism-based; conditions: Human alphaherpesvirus 1, isolate P56, Vero; procedure, shortened: as §1
Human alphaherpesvirus 1 [8] = test: Antiviral activity against Human herpesvirus 1 isolate P32 infected in African green monkey vero cells assessed as log reduction in viral titer at 50 uM; type: functional; procedure, shortened: as §1
Human alphaherpesvirus 2 [9] = test: Antiviral activity against Human herpesvirus 2 strain 333 strain 333 infected in African green monkey CV-1 cells; type: functional, cell-based; conditions: Human alphaherpesvirus 2, strain 333, CV-1; procedure, shortened: as §2
Human alphaherpesvirus 1 [10] = test: Antiviral activity against Human herpesvirus 1 isolate P25 infected in African green monkey vero cells assessed as reduction in viral titer at 100 uM; type: functional, organism-based; procedure, shortened: as §1
Human alphaherpesvirus 2 [11] = test: Antiviral activity against Human herpesvirus 2 isolate P11 infected in African green monkey CV1 cells assessed as log reduction in viral titer at 100 uM within 10 mins; type: functional, CV-1
Procedure, shortened: (§5)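 HSV-2 clinical isolates from clarified CV-1 supernatants were held with 100 μM EGCG for timed intervals, from 10 min onward. Surviving virus was titrated on CV-1 cells by 10-fold dilution and 5-day CPE scoring, with TCID50 by Reed-Muench. Values are mean ± SD, three experiments.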

Human alphaherpesvirus 2 [12] = test: Antiviral activity against Human herpesvirus 2 isolate P27 infected in African green monkey CV1 cells assessed as log reduction in viral titer at 100 uM within 20 mins; type: functional, CV-1; procedure, shortened: as §4
Human alphaherpesvirus 1 [13] = test: Antiviral activity against Human herpesvirus 1 F1 infected in African green monkey CV1 cells assessed as log reduction in viral titer at 100 uM; type: functional, CV-1
Human alphaherpesvirus 1 [14] = test: Antiviral activity against Human herpesvirus 1 isolate P25 infected in African green monkey vero cells assessed as log reduction in viral titer at 100 uM after 30 mins; type: functional; procedure, shortened: as §3
Human alphaherpesvirus 2 [15] = test: Antiviral activity against Human herpesvirus 2 isolate P47 infected in African green monkey CV1 cells assessed as log reduction in viral titer at 100 uM within 20 mins; type: functional, CV-1; procedure, shortened: as §4
Human alphaherpesvirus 2 [16] = test: Antiviral activity against Human herpesvirus 2 isolate P2 infected in African green monkey CV1 cells assessed as log reduction in viral titer at 100 uM within 20 mins; type: functional, CV-1; procedure, shortened: as §4
Human alphaherpesvirus 2 [17] = test: Antiviral activity against Human herpesvirus 2 isolate P47 infected in African green monkey CV1 cells assessed as log reduction in viral titer at 12.5 uM; type: functional, CV-1; procedure, shortened: as §2
Human alphaherpesvirus 1 [18] = test: Antiviral activity against Human herpesvirus 1 F1 assessed as decrease in labeled gD envelope glycoprotein at 100 uM after 2 hrs by electron microscopy; type: functional, organism-based
Procedure, shortened: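 Purified HSV-1 F1 virions were treated with 100 μM EGCG for 2 h, fixed in glutaraldehyde/paraformaldehyde and LR White-embedded without osmium. Nickel-grid sections were blocked with BSA and goat serum, then labelled overnight with anti-gB or anti-gD monoclonal (1:15) and 15 nm colloidal gold. Labelled versus unlabelled particles were counted in 10 fields of 100 particles; mean ± SD.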

Human alphaherpesvirus 2 [19] = test: Antiviral activity against Human herpesvirus 2 isolate P2 infected in African green monkey CV1 cells assessed as log reduction in viral titer at 100 uM within 10 mins; type: functional, CV-1; procedure, shortened: as §5
Human alphaherpesvirus 2 [20] = test: Antiviral activity against Human herpesvirus 2 isolate P47 infected in African green monkey CV1 cells; type: functional, organism-based; conditions: Human alphaherpesvirus 2, isolate P47, CV-1; procedure, shortened: as §2
Human alphaherpesvirus 1 [21] = test: Antiviral activity against Human herpesvirus 1 isolate P32 infected in African green monkey vero cells assessed as log reduction in viral titer at 100 uM after 30 mins; type: functional; procedure, shortened: as §3
Human alphaherpesvirus 2 [22] = test: Antiviral activity against Human herpesvirus 2 isolate P12 infected in African green monkey CV1 cells assessed as log reduction viral titer at 50 uM; type: functional, CV-1
Procedure, shortened: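 HSV-2 patient-swab isolates were grown as clarified CV-1 supernatants and incubated 1 h with a range of EGCG concentrations (RPMI 1640/1% FCS, pH 7.4). They were titrated on CV-1 cells from 10-fold dilutions by 5-day CPE at 37°C, with Reed-Muench TCID50. IC99 was derived graphically as 99% reduction from zero-drug titre; mean ± SD, three experiments.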

Human alphaherpesvirus 1 [23] = test: Antiviral activity against Human herpesvirus 1 isolate P42 infected in African green monkey vero cells assessed as log reduction in viral titer at 50 uM; type: functional; procedure, shortened: as §1
Human alphaherpesvirus 1 [24] = test: Antiviral activity against Human herpesvirus 1 isolate P42 infected in African green monkey vero cells assessed as reduction in viral titer at 100 uM; type: functional, organism-based; procedure, shortened: as §1
Human alphaherpesvirus 1 [25] = test: Antiviral activity against Human herpesvirus 1 isolate P42 infected in African green monkey vero cells assessed as log reduction in viral titer at 100 uM after 40 to 60 mins; type: functional; procedure, shortened: as §3
Human alphaherpesvirus 2 [26] = test: Antiviral activity against Human herpesvirus 2 isolate P2 infected in African green monkey CV1 cells assessed as log reduction viral titer at 50 uM; type: functional, CV-1; procedure, shortened: as §2
Human alphaherpesvirus 2 [27] = test: Antiviral activity against Human herpesvirus 2 isolate P27 infected in African green monkey CV1 cells assessed as log reduction in viral titer at 12.5 uM; type: functional, CV-1; procedure, shortened: as §2
Human alphaherpesvirus 1 [28] = test: Antiviral activity against Human herpesvirus 1 isolate P38 infected in African green monkey vero cells assessed as log reduction in viral titer at 50 uM; type: functional; procedure, shortened: as §1

O=C(O[C@@H]1Cc2c(O)cc(O)cc2O[C@@H]1c1cc(O)c(O)c(O)c1)c1cc(O)c(O)c(O)c1 [EPIGALOCATECHIN GALLATE]
3.5: FC (Human alphaherpesvirus 1 [13])
active: Activity (Human alphaherpesvirus 1 [10]) | Activity (Human alphaherpesvirus 1 [18]) | Activity (Human alphaherpesvirus 1 [24])
3: FC (Human alphaherpesvirus 2 [5]) | FC (Human alphaherpesvirus 2 [12]) | FC (Human alphaherpesvirus 2 [15]) | FC (Human alphaherpesvirus 2 [16]) | FC (Human alphaherpesvirus 1 [25])
2: FC (Human alphaherpesvirus 1 [1]) | FC (Human alphaherpesvirus 1 [3]) | FC (Human alphaherpesvirus 1 [4]) | FC (Human alphaherpesvirus 1 [6]) | FC (Human alphaherpesvirus 1 [8]) | FC (Human alphaherpesvirus 2 [11]) | FC (Human alphaherpesvirus 1 [14]) | FC (Human alphaherpesvirus 2 [19]) | FC (Human alphaherpesvirus 1 [21]) | FC (Human alphaherpesvirus 1 [23]) | FC (Human alphaherpesvirus 1 [28])
>4: FC (Human alphaherpesvirus 2 [22]) | FC (Human alphaherpesvirus 2 [26])
12.5 µM: IC99 (Human alphaherpesvirus 2 [20])
18.3 µM: IC99 (Human alphaherpesvirus 1 [7])
25 µM: IC99 (Human alphaherpesvirus 2 [9])
>=2: FC (Human alphaherpesvirus 2 [2]) | FC (Human alphaherpesvirus 2 [17]) | FC (Human alphaherpesvirus 2 [27])
